The results in this text go back to ChEMBL document CHEMBL3124767, “Synthesis, biological evaluation and molecular modelling studies of 4-anilinoquinazoline derivatives as protein kinase inhibitors” (Bioorg Med Chem, 2014).

Some results are limits rather than exact numbers.

Assay [1] has as its target Dual specificity protein kinase CLK1 (Homo sapiens, UniProt P49759). The assay can be described thus: Inhibition of human recombinant GST-fused CLK1 expressed in Escherichia coli using GRSRSRSRSRSR as substrate. In outline:
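GST-tagged human CLK1 made in E. coli. Buffer A (MgCl2, EGTA, DTT, 25 mM Tris-HCl pH 7.5, heparin) with 0.15 mg BSA/mL, RS peptide substrate at 1 µg/assay, 15 µM final ATP. Run 30 min at 30 °C in triplicate. Activity is given as % of the no-inhibitor maximum after blank subtraction. Compounds screened at 10 µM; IC50 from dose-response curves (usually 0.01–10 µM).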

For assay [2], the target named is Dual specificity tyrosine-phosphorylation-regulated kinase 1A (Rattus norvegicus, UniProt Q63470). In words: Inhibition of rat recombinant GST-fused DYRK1A expressed in Escherichia coli using KKISGRLSPIMTEQ as substrate by scintillation counting in presence of [gamma-33P]ATP.
Assay [3] is described as follows: Inhibition of CK1 delta/epsilon in pig brain using RRKHAAIGpSAYSITA as substrate by scintillation counting in presence of [gamma-33P]ATP. On the set-up: species or system Sus scrofa.
Assay [4] addresses Glycogen synthase kinase-3 (Sus scrofa, UniProt B2LUN4+I6LNT8). The assay can be described thus: Inhibition of GSK3 alpha/beta in pig brain using YRRAAVPPSPSLSRHSSPHQpSEDEEE as substrate by scintillation counting in presence of [gamma-33P]ATP. In outline:
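Native GSK-3α/β from porcine brain, run in triplicate in buffer A (10 mM MgCl2, 1 mM EGTA, 1 mM DTT, 25 mM Tris–HCl pH 7.5, 50 µg heparin/mL) with GS-1 peptide substrate and 15 µM [γ-33P]ATP final, 30 min at 30 °C; spotted on P81 phosphocellulose, acid-washed, counted. Single 10 µM screen, then dose–response (usually 0.01–10 µM) for IC50; blank-subtracted, % of uninhibited activity.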

The target of assay [5] is Cyclin-dependent kinase 5/CDK5 activator 1 (Homo sapiens, UniProt Q00535). In words: inhibition of human recombinant CDK5/p25 using histone H1 as substrate by scintillation counting in presence of [gamma-33P]ATP. It counts as protein-complex assay. A digest of the protocol:
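Human recombinant CDK5/p25 in buffer A (Tris-HCl pH 7.5, MgCl2, EGTA, DTT, heparin) with 1 mg/mL histone H1 and 15 µM [γ-33P]ATP. Run 30 min at 30 °C in triplicate. P81 filter binding, phosphoric acid washes, scintillation counting. Activity is % of maximal after blank subtraction. Compounds screened at 10 µM; IC50 from dose-response curves.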

Dual specificity protein kinase CLK1, sequence (P49759 whole entry, the tested form may be a part): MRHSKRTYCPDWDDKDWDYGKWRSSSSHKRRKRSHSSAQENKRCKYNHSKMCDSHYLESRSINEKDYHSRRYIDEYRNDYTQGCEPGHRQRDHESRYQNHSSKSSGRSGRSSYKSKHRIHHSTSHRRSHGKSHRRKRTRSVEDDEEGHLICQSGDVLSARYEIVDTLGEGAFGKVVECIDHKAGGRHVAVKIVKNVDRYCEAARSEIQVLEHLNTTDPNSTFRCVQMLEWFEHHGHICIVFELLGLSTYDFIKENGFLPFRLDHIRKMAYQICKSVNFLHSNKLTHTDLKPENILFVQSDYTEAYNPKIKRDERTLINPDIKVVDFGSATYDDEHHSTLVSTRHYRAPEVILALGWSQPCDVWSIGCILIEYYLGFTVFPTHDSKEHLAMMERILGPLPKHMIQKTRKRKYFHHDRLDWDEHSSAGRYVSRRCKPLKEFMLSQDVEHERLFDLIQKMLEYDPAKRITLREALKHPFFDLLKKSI
Cyclin-dependent kinase 5/CDK5 activator 1, sequence (Q00535 whole entry): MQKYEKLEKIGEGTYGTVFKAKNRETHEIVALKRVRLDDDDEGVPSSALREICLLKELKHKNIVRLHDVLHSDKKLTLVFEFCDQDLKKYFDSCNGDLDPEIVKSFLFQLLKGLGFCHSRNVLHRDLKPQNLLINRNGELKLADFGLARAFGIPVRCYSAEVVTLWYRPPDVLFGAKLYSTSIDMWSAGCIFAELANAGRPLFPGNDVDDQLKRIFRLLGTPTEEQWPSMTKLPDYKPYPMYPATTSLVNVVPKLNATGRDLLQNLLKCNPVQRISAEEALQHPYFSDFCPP
Cyclin-dependent kinase 5/CDK5 activator 1, sequence (Q15078 whole entry, further chain): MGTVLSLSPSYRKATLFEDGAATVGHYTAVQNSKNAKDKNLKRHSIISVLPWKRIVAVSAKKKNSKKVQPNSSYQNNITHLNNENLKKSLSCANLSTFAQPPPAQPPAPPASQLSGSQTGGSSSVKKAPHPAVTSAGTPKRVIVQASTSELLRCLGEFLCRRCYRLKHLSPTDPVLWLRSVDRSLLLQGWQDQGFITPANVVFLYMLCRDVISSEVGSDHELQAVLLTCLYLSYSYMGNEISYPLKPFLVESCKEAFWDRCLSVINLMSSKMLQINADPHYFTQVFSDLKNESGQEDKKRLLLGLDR

On to `COc1cc2ncnc(Nc3ccccc3)c2cc1OC`, for which the half-maximal inhibitory concentration (IC50) (usually the point on the concentration scale where inhibition reaches its midpoint) is at least 10 µM in assay [1]; above 10 µM in assay [2]; above 10 µM in assay [3]; above 10 µM in assay [4]; above 10 µM in assay [5].
`COc1cc2ncnc(Nc3ccc(OC(F)(F)F)cc3)c2cc1OC`: the IC50 in assay [1], in assay [2], in assay [3], in assay [4] and in assay [5] was above 10 µM each time.
As to `COc1cc2ncnc(Nc3ccc(NC(C)=O)cc3)c2cc1OC`, the IC50 in assay [1], in assay [2], in assay [3], in assay [4] and in assay [5] was above 10 µM throughout.
In the case of `COc1cc2ncnc(Nc3ccc(C(F)(F)F)cc3)c2cc1OC`, the IC50 in assay [1], in assay [2], in assay [3], in assay [4] and in assay [5] was above 10 µM throughout.
For `O=C1Nc2cc(Br)ccc2/C1=C1/Nc2ccccc2/C1=N\O` [6BIO], the IC50 in assay [1] turned out to be 2.1 µM.
In the case of `COc1cc2ncnc(Nc3cccc(C(F)(F)F)c3)c2cc1OC`, the concentration for half-maximal inhibition (IC50) in assay [1], in assay [2], in assay [3], in assay [4] and in assay [5] was above 10 µM each time.
`COc1ccc(Nc2ncnc3cc(OC)c(OC)cc23)cc1OC`: the 50% inhibitory concentration (IC50) in assay [1] was 1.5 µM; in assay [2], at least 10 µM; in assay [3] it was above 10 µM; in assay [4] it was 3 µM; in assay [5], above 10 µM.
Regarding `COc1cc2ncnc(Nc3ccc(C)c(C)c3)c2cc1OC`, the half-inhibitory concentration (IC50) in assay [1], in assay [2], in assay [3], in assay [4] and in assay [5] was above 10 µM each time.
Regarding `COc1ccc(Nc2ncnc3cc(OC)c(OC)cc23)cc1`, the IC50 in assay [1], in assay [2], in assay [3], in assay [4] and in assay [5] was above 10 µM each time.
Take `COc1cc2ncnc(Nc3ccc(C(C)=O)cc3)c2cc1OC`: the IC50 is at least 10 µM in assay [1]; above 10 µM in assay [2]; above 10 µM in assay [3]; above 10 µM in assay [4]; above 10 µM in assay [5].
Turning to `COc1cc2ncnc(Nc3ccc(F)c(Cl)c3)c2cc1OC`, the IC50 in assay [1] is 7.6 µM; in assay [2], above 10 µM; in assay [3], above 10 µM; in assay [4], above 10 µM; in assay [5] it was above 10 µM.
